Laboratory results: ChEMBL document CHEMBL4340542, “Design, synthesis and biological evaluation of 4-aniline-thieno[2,3-d]pyrimidine derivatives as MNK1 inhibitors against renal cell carcinoma and nasopharyngeal carcinoma” (Bioorg Med Chem, 2019)
Active and inactive are the calls of the source. The calls are words filed in the database; no cut-off is given here.

Experiments:
[1] = target: MAP kinase-interacting serine/threonine-protein kinase 1 (Homo sapiens, UniProt Q9BUB5); experiment: Inhibition of human MNK1 using CREBtide substrate by gamma-[32P]-ATP competitive inhibition assay
MAP kinase-interacting serine/threonine-protein kinase 1, sequence (Q9BUB5 whole entry): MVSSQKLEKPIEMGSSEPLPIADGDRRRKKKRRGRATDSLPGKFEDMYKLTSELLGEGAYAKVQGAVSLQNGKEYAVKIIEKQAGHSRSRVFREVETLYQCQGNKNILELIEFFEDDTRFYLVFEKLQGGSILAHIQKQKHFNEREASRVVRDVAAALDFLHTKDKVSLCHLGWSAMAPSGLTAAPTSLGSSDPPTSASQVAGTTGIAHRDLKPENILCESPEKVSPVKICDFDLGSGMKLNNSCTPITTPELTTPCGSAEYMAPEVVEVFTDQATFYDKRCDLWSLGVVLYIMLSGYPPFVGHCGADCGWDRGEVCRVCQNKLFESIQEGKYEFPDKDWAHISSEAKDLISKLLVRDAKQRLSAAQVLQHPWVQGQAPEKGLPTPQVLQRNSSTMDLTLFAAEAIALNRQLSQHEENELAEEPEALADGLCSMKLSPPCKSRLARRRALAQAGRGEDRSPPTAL
Procedure, shortened: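 Run as the Eurofins KinaseProfiler radiometric assay, competitive with γ-[32P]-ATP. IC50 taken as the mean of independent experiments; the footnote gives two.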

CAKI-1 = experiment: Cytotoxicity against human Caki1 cells assessed as decrease in cell viability incubated for 24 hrs by MTT assay; assay type: functional, cell-based
Procedure, shortened: (§1)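 IC50 from an 8–10 point concentration gradient by MTT assay. Panel covers renal cell carcinoma and nasopharyngeal carcinoma lines. Values are mean ± SD, n = 3.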

CNE = experiment: Cytotoxicity against human CNE1 cells assessed as decrease in cell viability incubated for 24 hrs by MTT assay; assay type: functional, cell-based; procedure, shortened: as §1
786-0 = experiment: Cytotoxicity against human 786-O cells assessed as decrease in cell viability incubated for 24 hrs by MTT assay; assay type: functional, cell-based; procedure, shortened: as §1
A498 = experiment: Cytotoxicity against human A498 cells assessed as decrease in cell viability incubated for 24 hrs by MTT assay; assay type: functional, cell-based; procedure, shortened: as §1
SUNE1 = experiment: Cytotoxicity against human SUNE1 cells assessed as decrease in cell viability incubated for 24 hrs by MTT assay; assay type: functional, cell-based; procedure, shortened: as §1
CNE-2 = experiment: Cytotoxicity against human CNE2 cells assessed as decrease in cell viability incubated for 24 hrs by MTT assay; assay type: functional, cell-based; procedure, shortened: as §1
Homo sapiens = species on record: Homo sapiens; experiment: Cytotoxicity against human HNE1 cells assessed as decrease in cell viability incubated for 24 hrs by MTT assay; assay type: functional, cell-based; procedure, shortened: as §1

Row | SMILES | IC50 [1] [nM] | further results
1 | CN1CCc2c(sc3ncnc(Nc4ccc(F)cc4Br)c23)C1 | 1470 | 
2 | Fc1ccc(Nc2ncnc3sc4c(c23)CCN(Cc2ccccc2)C4)c(F)c1 | 1100 | 
3 | CC(C)(C)OC(=O)N1CCc2c(sc3ncnc(Nc4ccc(Cl)cc4F)c23)C1 | 2160 | 
4 | CN1CCc2c(sc3ncnc(Nc4ccc(Cl)cc4)c23)C1 | 1820 | 
5 | Brc1ccc(Nc2ncnc3sc4c(c23)CCN(Cc2ccccc2)C4)cc1 | 1690 | 
6 | O=[N+]([O-])c1ccccc1S(=O)(=O)N1CCc2c(sc3ncnc(Nc4ccc(F)cc4F)c23)C1 | 1080 | 
7 | CN1CCc2c(sc3ncnc(Nc4ccc(F)cc4F)c23)C1 | 1090 | 
8 | COc1cc(F)ccc1Nc1ncnc2sc3c(c12)CCN(C(=O)OC(C)(C)C)C3 | 1340 | 
9 | CC(C)(C)OC(=O)N1CCc2c(sc3ncnc(Nc4ccc(F)cc4Br)c23)C1 | 1720 | 
10 | Clc1ccc(Nc2ncnc3sc4c(c23)CCCC4)cc1 | 1620 | 
11 | Cc1ccc(Nc2ncnc3sc4c(c23)CCN(C(=O)OC(C)(C)C)C4)c(Br)c1 | 1700 | 
12 | O=[N+]([O-])c1ccccc1S(=O)(=O)N1CCc2c(sc3ncnc(Nc4ccc(F)cc4Br)c23)C1 | 1160 | 
13 | Brc1ccc(Nc2ncnc3sc4c(c23)CCCC4)cc1 | 1510 | 
14 | Clc1ccc(Nc2ncnc3sc4c(c23)CCN(Cc2ccccc2)C4)cc1 | 1540 | 
15 | Cc1ccc(Nc2ncnc3sc4c(c23)CCN(C)C4)c(Br)c1 | 1650 | 
16 | Fc1cc(Cl)ccc1Nc1ncnc2sc3c(c12)CCN(Cc1ccccc1)C3 | 1310 | 
17 | COc1cccc(Nc2ncnc3sc4c(c23)CCN(C(=O)OC(C)(C)C)C4)c1 | 1950 | 
18 | COc1ccc(S(=O)(=O)N2CCc3c(sc4ncnc(Nc5ccc(C)cc5Br)c34)C2)cc1 | 1890 | 
19 | COc1cc(F)ccc1Nc1ncnc2sc3c(c12)CCN(Cc1ccccc1)C3 | 1000 | 
20 | CC(C)(C)OC(=O)N1CCc2c(sc3ncnc(Nc4ccc(Br)cc4)c23)C1 | 1810 | 
21 | O=S(=O)(c1ccc(F)cc1F)N1CCc2c(sc3ncnc(Nc4ccc(F)cc4F)c23)C1 | 1100 | 

Row | SMILES | IC50 [1] [nM] | further results
22 | Cc1ccc(Nc2ncnc3sc4c(c23)CCN(S(=O)(=O)c2ccccc2[N+](=O)[O-])C4)c(Br)c1 | 1650 | 
23 | Cc1ccc(Nc2ncnc3sc4c(c23)CCN(Cc2ccccc2)C4)c(Br)c1 | 1570 | 
24 | CC(C)(C)OC(=O)N1CCc2c(sc3ncnc(Nc4ccc(Cl)cc4)c23)C1 | 2240 | 
25 | Fc1ccc(Nc2ncnc3sc4c(c23)CCN(Cc2ccccc2)C4)c(Br)c1 | 1120 | 
26 | CN1CCc2c(sc3ncnc(Nc4ccc(Cl)cc4F)c23)C1 | 1850 | 
27 | Fc1cccc(Nc2ncnc3sc4c(c23)CCCC4)c1 | 2180 | 
28 | COc1ccc(S(=O)(=O)N2CCc3c(sc4ncnc(Nc5ccc(F)cc5Br)c34)C2)cc1 | 1000 | Activity (CAKI-1): Active; Activity (CNE): Active; Activity (786-0): Active; Activity (A498): Active; Activity (SUNE1): Active; Activity (CNE-2): Active; Activity (Homo sapiens): Active
29 | CN1CCc2c(sc3ncnc(Nc4ccc(Br)cc4)c23)C1 | 1690 | 
30 | Cc1ccc(Nc2ncnc3sc4c(c23)CCN(S(=O)(=O)c2ccc(F)cc2F)C4)c(Br)c1 | 1680 | 
31 | O=S(=O)(c1ccc(F)cc1F)N1CCc2c(sc3ncnc(Nc4ccc(F)cc4Br)c23)C1 | 1280 | 
32 | COc1cccc(Nc2ncnc3sc4c(c23)CCCC4)c1 | 1700 | 
33 | COc1cc(F)ccc1Nc1ncnc2sc3c(c12)CCN(S(=O)(=O)c1ccc(F)cc1F)C3 | 930 | 
34 | CC(C)(C)OC(=O)N1CCc2c(sc3ncnc(Nc4cccc(F)c4)c23)C1 | 2190 | 
35 | COc1cc(F)ccc1Nc1ncnc2sc3c(c12)CCN(S(=O)(=O)c1ccccc1[N+](=O)[O-])C3 | 1100 | 
36 | COc1ccc(S(=O)(=O)N2CCc3c(sc4ncnc(Nc5ccc(F)cc5F)c34)C2)cc1 | 830 | Activity (CAKI-1): Active; Activity (CNE): Active; Activity (786-0): Active; Activity (A498): Active; Activity (SUNE1): Active; Activity (CNE-2): Active; Activity (Homo sapiens): Active
37 | COc1cccc(Nc2ncnc3sc4c(c23)CCN(C)C4)c1 | 2290 | 
38 | Cc1cccc(Nc2ncnc3sc4c(c23)CCN(C(=O)OC(C)(C)C)C4)c1 | 2500 | 
39 | Cc1cccc(Nc2ncnc3sc4c(c23)CCCC4)c1 | 1790 | 
40 | COc1cc(F)ccc1Nc1ncnc2sc3c(c12)CCN(C)C3 | 930 | 
41 | CC(C)(C)OC(=O)N1CCc2c(sc3ncnc(Nc4ccc(F)cc4F)c23)C1 | 1620 | 

Now from value to molecule, other results behind:

Row | IC50 [1] [nM] | SMILES | further results
42 | 1540 | O=S(=O)(c1ccc(F)cc1F)N1CCc2c(sc3ncnc(Nc4ccc(Cl)cc4F)c23)C1 | 
43 | 2400 | Cc1cccc(Nc2ncnc3sc4c(c23)CCN(S(=O)(=O)c2ccc(F)cc2F)C4)c1 | 
44 | 1630 | O=S(=O)(c1cccs1)N1CCc2c(sc3ncnc(Nc4ccc(Cl)cc4)c23)C1 | 
45 | 940 | COc1cc(F)ccc1Nc1ncnc2sc3c(c12)CCN(S(=O)(=O)c1cccs1)C3 | 
46 | 1740 | O=S(=O)(c1ccc(F)cc1F)N1CCc2c(sc3ncnc(Nc4cccc(Cl)c4)c23)C1 | 
47 | 2170 | CC(C)(C)OC(=O)N1CCc2c(sc3ncnc(Nc4cccc(Cl)c4)c23)C1 | 
48 | 1730 | O=S(=O)(c1ccc(F)cc1F)N1CCc2c(sc3ncnc(Nc4ccc(Br)cc4)c23)C1 | 
49 | 1390 | COc1ccc(S(=O)(=O)N2CCc3c(sc4ncnc(Nc5cccc(F)c5)c34)C2)cc1 | 
50 | 2430 | Clc1cccc(Nc2ncnc3sc4c(c23)CCCC4)c1 | 
51 | 1070 | COc1ccc(S(=O)(=O)N2CCc3c(sc4ncnc(Nc5ccc(Br)cc5)c34)C2)cc1 | Activity (CAKI-1): Active; Activity (CNE): Active; Activity (786-0): Active; Activity (A498): Active; Activity (SUNE1): Active; Activity (CNE-2): Active; Activity (Homo sapiens): Active
52 | 1870 | CN1CCc2c(sc3ncnc(Nc4cccc(Cl)c4)c23)C1 | 
53 | 1400 | COc1ccc(S(=O)(=O)N2CCc3c(sc4ncnc(Nc5cccc(Cl)c5)c34)C2)cc1 | 
54 | 2130 | Cc1cccc(Nc2ncnc3sc4c(c23)CCN(S(=O)(=O)c2cccs2)C4)c1 | 
55 | 1500 | O=S(=O)(c1ccc(F)cc1F)N1CCc2c(sc3ncnc(Nc4ccc(Cl)cc4)c23)C1 | 
56 | 1880 | COc1cccc(Nc2ncnc3sc4c(c23)CCN(S(=O)(=O)c2ccc(F)cc2F)C4)c1 | 
57 | 1410 | COc1ccc(S(=O)(=O)N2CCc3c(sc4ncnc(Nc5cccc(C)c5)c34)C2)cc1 | 
58 | 1250 | O=[N+]([O-])c1ccccc1S(=O)(=O)N1CCc2c(sc3ncnc(Nc4ccc(Br)cc4)c23)C1 | 
59 | 2350 | COc1cccc(Nc2ncnc3sc4c(c23)CCN(S(=O)(=O)c2cccs2)C4)c1 | 
60 | 1640 | O=[N+]([O-])c1ccccc1S(=O)(=O)N1CCc2c(sc3ncnc(Nc4cccc(Cl)c4)c23)C1 | 
61 | 1380 | O=S(=O)(c1cccs1)N1CCc2c(sc3ncnc(Nc4cccc(Cl)c4)c23)C1 | 
62 | 1150 | COc1ccc(S(=O)(=O)N2CCc3c(sc4ncnc(Nc5ccc(Cl)cc5F)c34)C2)cc1 | Activity (CAKI-1): Active; Activity (CNE): Active; Activity (786-0): Active; Activity (A498): Active; Activity (SUNE1): Active; Activity (CNE-2): Active; Activity (Homo sapiens): Active

Row | IC50 [1] [nM] | SMILES | further results
63 | 2140 | COc1ccc(S(=O)(=O)N2CCc3c(sc4ncnc(Nc5cccc(OC)c5)c34)C2)cc1 | 
64 | 1390 | O=S(=O)(c1cccs1)N1CCc2c(sc3ncnc(Nc4ccc(Br)cc4)c23)C1 | 
65 | 1560 | Cc1ccc(Nc2ncnc3sc4c(c23)CCN(S(=O)(=O)c2cccs2)C4)c(Br)c1 | 
66 | 1650 | O=[N+]([O-])c1ccccc1S(=O)(=O)N1CCc2c(sc3ncnc(Nc4ccc(Cl)cc4)c23)C1 | 
67 | 1360 | O=S(=O)(c1cccs1)N1CCc2c(sc3ncnc(Nc4ccc(Cl)cc4F)c23)C1 | 
68 | 1990 | O=[N+]([O-])c1ccccc1S(=O)(=O)N1CCc2c(sc3ncnc(Nc4cccc(F)c4)c23)C1 | 
69 | 2060 | Cc1cccc(Nc2ncnc3sc4c(c23)CCN(S(=O)(=O)c2ccccc2[N+](=O)[O-])C4)c1 | 
70 | 970 | O=S(=O)(c1cccs1)N1CCc2c(sc3ncnc(Nc4ccc(F)cc4Br)c23)C1 | 
71 | 2020 | O=S(=O)(c1ccc(F)cc1F)N1CCc2c(sc3ncnc(Nc4cccc(F)c4)c23)C1 | 
72 | 1260 | O=[N+]([O-])c1ccccc1S(=O)(=O)N1CCc2c(sc3ncnc(Nc4ccc(Cl)cc4F)c23)C1 | 
73 | 2080 | Fc1cccc(Nc2ncnc3sc4c(c23)CCN(Cc2ccccc2)C4)c1 | 
74 | 2290 | Clc1cccc(Nc2ncnc3sc4c(c23)CCN(Cc2ccccc2)C4)c1 | 
75 | 1460 | O=S(=O)(c1cccs1)N1CCc2c(sc3ncnc(Nc4ccc(F)cc4F)c23)C1 | 
76 | 1220 | COc1ccc(S(=O)(=O)N2CCc3c(sc4ncnc(Nc5ccc(Cl)cc5)c34)C2)cc1 | 
77 | 2020 | COc1cccc(Nc2ncnc3sc4c(c23)CCN(S(=O)(=O)c2ccccc2[N+](=O)[O-])C4)c1 | 
78 | 2110 | Cc1cccc(Nc2ncnc3sc4c(c23)CCN(Cc2ccccc2)C4)c1 | 
79 | 2220 | Cc1cccc(Nc2ncnc3sc4c(c23)CCN(C)C4)c1 | 
80 | 1500 | O=S(=O)(c1cccs1)N1CCc2c(sc3ncnc(Nc4cccc(F)c4)c23)C1 | 
81 | 1920 | COc1cccc(Nc2ncnc3sc4c(c23)CCN(Cc2ccccc2)C4)c1 | 
82 | 2040 | CN1CCc2c(sc3ncnc(Nc4cccc(F)c4)c23)C1 | 
